Screening results: PubChem BioAssay, several laboratories
TAAR1 antagonist: antagonists of human TAAR1. CHO RD-HGA16 TAAR1, Fluo-8 calcium fluorescence, antagonist. inhibition, % at 3 µM. AID 624466. Q96RJ0. actives 1.5% (n = 360,000);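 active = inhibition above a per-plate cutoff, the mean inhibition of test compounds on that plate plus 3 SD, cut at about 49% in these data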;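 note: 0% = DMSO plus EC80 beta-PEA response and 100% = DMSO alone without agonist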
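System: RD-HGA16 CHO cells with stable hTAAR1 and Gα16 | Probe or stimulus: EC80 β-phenethylamine stimulus | Dosing: 3 µM, single point | Times: Dye loading 75 min at 37 °C, then 30 min room temperature | Measured by: Fluo-8 calcium-sensitive fluorescence | Read-out basis: % inhibition of agonist calcium response | Replicates: n of 1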
TAAR1 agonist: agonists of human TAAR1 | CHO RD-HGA16 TAAR1, Fluo-8 calcium fluorescence; vehicle wells 0%, saturating PEA agonist 100% | Q96RJ0 | activation, % at 3 µM | actives 0.99% (n = 360,000);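 active = activation above the mean activation of all test compounds in the run plus 3 SD, cut at about 38% in these data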
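test system = CHO RD-HGA16 cells carrying human TAAR1 plus Gα16 | schedule = 17-24 h seeding, 75 min 37 °C dye, 30 min RT | compound dosing = 3 µM single concentration | control set = DMSO and PEA EC100 | replicates = n 1 | signal = Fluo-8 fluorescence, 5 s baseline then 140 s kinetic read | measure = percent activation vs PEA EC100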
CHO parental Ca: counter-screen: ATP calcium response change in parental CHO cells; parental CHO-K1, ATP-induced calcium, Fluo-8 fluorescence; inhibition, % at 5.6 µM; actives 0.63% (n = 330,000); AID 463079;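 active = inhibition above that plate's mean sample inhibition plus 3 SD, cut at about 26% in these data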;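 note: 0% = ATP-challenged DMSO wells and 100% = DMSO wells without ATP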
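Measured by: calcium-sensitive Fluo-8 fluorescence / Test system: CHO parental line / Controls: ATP-challenged DMSO wells low, unchallenged DMSO wells high / Measure: % inhibition / Compound: single nominal dose of 5.6 µM per compound / Replicates: single well per compound, no replicates / Reagent: ATP as calcium-mobilizing challenge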
NTR1 ag: agonists of human neurotensin receptor NTR1 | P30989 | NTR1-U2OS beta-arrestin-GFP spot imaging, agonist mode | actives 0.17% (n = 330,000) | AID 493036 | activation, % at 20 µM;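 active = activation at or above 40% of the spot to cytoplasm intensity ratio, with at least 20 cells analyzed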;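 note: 0% = DMSO without peptide and 100% = 100 nM NTR1 peptide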
Target sequence (P30989 whole entry, looked up): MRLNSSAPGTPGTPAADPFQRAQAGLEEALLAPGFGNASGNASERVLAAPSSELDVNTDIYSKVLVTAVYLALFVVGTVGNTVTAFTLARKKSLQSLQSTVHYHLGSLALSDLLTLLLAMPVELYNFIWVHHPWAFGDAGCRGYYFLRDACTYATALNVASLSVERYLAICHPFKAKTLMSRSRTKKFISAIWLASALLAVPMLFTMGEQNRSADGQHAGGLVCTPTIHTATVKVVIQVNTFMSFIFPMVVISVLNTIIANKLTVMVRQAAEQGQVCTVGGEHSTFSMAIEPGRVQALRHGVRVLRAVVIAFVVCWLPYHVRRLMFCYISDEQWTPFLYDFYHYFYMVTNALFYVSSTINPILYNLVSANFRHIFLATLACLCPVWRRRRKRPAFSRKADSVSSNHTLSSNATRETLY
OX1R antag-1: OX1R (human) antagonism. O43613. OX1R-expressing cells, FRET antagonist read-out. inhibition, % at 6.6 µM. actives 1.8% (n = 330,000); in the data active = inhibition mostly above about 38%, no sharp cut-off; inactive = mostly below about 40%;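 note: 0% = agonist challenge alone and 100% = reference antagonist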
OX1R antag-2: blocks the human orexin 1 receptor. CHO/OX1R cells, Fluo-8 calcium fluorescence, orexin A. actives 0.43% (n = 330,000). inhibition, % at 5 µM. O43613;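 active = inhibition above its plate's threshold, mean inhibition of all tested compounds on the plate plus 3 SD, cut at about 37% in these data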;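 note: 0% = orexin A challenge wells and 100% = SB-334867-A antagonist wells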
* marks the source's active call; other numbers are inactive results; . = no result shown. Hits are enriched below; roughly 4% of the tested compounds scored in any of these assays.

SMILES	TAAR1 antagonist	TAAR1 agonist	CHO parental Ca	NTR1 ag	OX1R antag-1	OX1R antag-2
Cn1c(/C=C/c2ccccc2[N+](=O)[O-])nc2ccccc2c1=O	10.0	4.7	.	-0.8	.	.
Cc1cc(=O)oc2c(CN3CCCC3)c(O)ccc12	-16.5	4.3	-7.2	-1.1	0.5	-11.5
CCOC(=O)C1=CCN(S(=O)(=O)c2ccccc2F)C1c1ccc(Br)cc1 (stereo not given)	26.1	0.5	.	.	.	.
CC(C)C[C@H]1CN=C(Nc2ccccc2)N1CCc1cccc(F)c1	.	.	50.1*	2.0	8.1	87.4*
CCCSc1nc(C)cc(C)c1S(C)(=O)=O	-20.1	-3.1	-15.4	-0.1	5.8	-24.1
CCc1nc2ccc(C(=O)Nc3ccc(OC)c(OC)c3)cn2c1N(C)Cc1ccc(N(C)C)cc1	25.8	2.8	.	.	.	.
CSc1n[nH]c(-c2cccs2)n1	3.8	-0.8	.	.	.	.
Cc1cc(Nc2cccc([N+](=O)[O-])c2)cc(=O)n1-c1cccc([N+](=O)[O-])c1	-6.1	-0.2	.	.	.	.
CCn1c(SCc2nc(-c3ccc(OC)c(OC)c3)no2)nnc1-c1cccs1	-10.7	17.4	-7.7	4.0	45.2*	24.5
COc1ccccc1-n1c(SCC(=O)N2CCc3ccccc32)nc2c(c1=O)SCC2	-18.7	2.5	-14.7	-2.5	11.3	-32.2
CCc1ccc(OCC(=O)Nc2ccc(-c3cc4ccccc4oc3=O)c(OC)c2)cc1	15.3	1.1	39.8*	2.3	28.0	10.0
O=C(CSc1nnc(Cc2ccccc2)n1-c1ccccc1)NNC(=O)Cc1ccccc1	-12.1	23.9	-13.3	-0.7	57.3*	-15.9
O=C(COc1ccccc1Cl)c1ccc2c(c1)CCCC2	20.1	1.0	28.3*	3.6	22.8	-28.0
Cc1cc(NC(=O)Nc2ccc(Cl)c(Cl)c2)no1	3.3	16.5	82.5*	2.9	28.8	41.4
COc1ccccc1NC(=O)N1CCc2[nH]c3ccc(F)cc3c2C1	-9.8	42.9*	-7.9	1.1	34.9	-23.1
COc1ccc(CCC(=O)NCC2CCCCC2)cc1OC	-13.8	0.1	-7.5	-1.7	15.8	-2.1
c1ccc2c(CN3CCSCC3)cccc2c1	-19.6	0.5	-12.5	1.0	2.6	-5.4
Cc1cc(/C=N/n2cnnc2)c(C)n1-c1ccc(OCc2ccccc2F)cc1	29.2	14.5	56.1*	4.1	22.6	19.6
COc1cc(NC(=S)NC(=O)CCc2ccccc2)cc(OC)c1	-17.7	11.0	-5.5	6.0	5.3	-15.0
O=C(N[C@H](C(=O)N1CCC[C@H]1C(=O)NC1CCCC1)C1CCCCC1)c1ccc(Cl)cc1Cl	-14.2	-1.3	.	.	.	.
O=C(COc1ccc(Br)cc1Cl)NNC(=O)c1ccccc1	12.1	0.8	-31.8	-1.5	12.1	1.1
COc1ccc2c(=O)c(-c3nc(C)cs3)coc2c1	-14.5	7.2	-17.1	-2.1	24.2	-19.3
O=C(Nc1ccccc1)C1CCCN1S(=O)(=O)c1ccc(Br)cc1 (stereo not given)	-29.8	-0.3	-11.9	-0.1	64.0*	16.5
Cn1cccc1CC(=O)N/N=C\c1c2ccccc2cc2ccccc12	-22.1	8.4	-29.1	4.7	38.9*	-14.3
O=c1c2cc(F)ccc2sn1-c1ccccc1	57.3*	60.1*	72.0*	-0.8	29.4	46.0
SMILES	TAAR1 antagonist	TAAR1 agonist	CHO parental Ca	NTR1 ag	OX1R antag-1	OX1R antag-2
c1ccc2c(c1)[nH]c1c(N3CCCC3)ncnc12	16.5	5.8	2.9	1.2	54.2	-5.8
Cc1ccc(S(=O)(=O)N2CCN(C(=O)c3cc(=O)[nH]c4ccccc34)CC2)c(C)c1	51.4*	20.1	-25.6	1.2	19.1	-42.6
CCC(=O)N1CCCC(C)(C(=O)Nc2ccc(C)c(C)c2)C1 (stereo not given)	-12.9	3.2	.	.	.	.
CCc1ccccc1NC(=O)CSc1nc(-c2ccccc2)nn1C(=O)c1cccc([N+](=O)[O-])c1	.	.	-22.2	0.3	42.2*	-16.8
CCCSc1nc(C)cc(C)c1S(=O)(=O)c1ccccc1C	30.4	16.4	28.0	0.5	34.1	53.7*
COc1ccc(Nc2ccc(C(=O)O)cc2[N+](=O)[O-])cc1	12.4	3.4	0.6	-0.3	54.8*	-22.6
Cc1cccc(C(=O)NNC(=O)C2CCCCC2)c1O	-13.4	2.0	.	.	.	.
COc1ccc(C(=O)Nc2cc3c(cc2OC)CCCC3)cc1Br	8.9	13.5	31.4*	1.2	71.9*	8.8
O=C(ONC(=O)C1C2C=CC(C2)C1C(=O)NOC(=O)c1ccccc1)c1ccccc1 (stereo not given)	13.8	1.1	.	.	.	.
COc1ccc(CCNc2ncnc3c2oc2ccccc23)cc1OC	60.7*	12.3	78.9*	14.0	77.9*	59.9*
O=C(Nc1ccccc1)N(Cc1ccccc1)C1=NCCS1	5.3	39.6*	-8.1	1.3	11.9	-2.1
CCOc1cc(/C=C\c2nc(O)c([N+](=O)[O-])c(=O)[nH]2)ccc1OC(C)C	-0.1	0.8	-2.2	0.0	14.6	-9.1
c1ccc(COn2nnc3ccccc32)c(COn2nnc3ccccc32)c1	55.3*	8.2	2.4	4.7	43.9	19.6
O=C(Nc1cccc(CNCCc2c[nH]c3ccccc23)c1)c1ccccc1Cl	25.0	49.4*	3.7	4.2	13.5	-11.9
CN(C)S(=O)(=O)c1cccc(NC(=O)c2cc(-c3cccs3)nc3ccccc23)c1	64.5*	16.3	-2.2	2.6	26.4	-2.8
O=C(/C=C(\Nc1ccccc1)c1ccccc1)c1ccccc1	16.8	0.7	.	.	.	.
Cc1cc(C(=O)N/N=C\c2ccc(COc3ccc([N+](=O)[O-])cc3)o2)ccc1[N+](=O)[O-]	54.5*	13.6	-0.5	-1.8	23.5	4.0
CC(=O)N1CCOc2ccc(S(=O)(=O)NCCc3cccc(C)c3)cc21	8.5	46.7*	-14.8	-1.0	9.8	-19.3
N#CCC1(O)C(=O)Nc2ccccc21 (stereo not given)	-4.8	0.2	.	.	.	.
COCc1[nH]nc2c1C(c1ccc(C)cc1)N(c1ccc(OC)cc1)C2=O (stereo not given)	-6.0	0.1	.	.	.	.
CN(CC1CCCN(CCc2ccc(Cl)cc2)C1)C(=O)c1ccco1 (stereo not given)	-20.0	-0.8	-26.7	-0.5	5.6	-18.3
CN(CCc1ccccc1)C(=O)c1ccc(NC(=O)Cc2ccc(NC(=O)C3CCN(S(=O)(=O)c4cccc([N+](=O)[O-])c4)CC3)cc2)cc1	-10.3	28.4	.	.	.	.
CN(C)CCCN1C(=O)c2cccc3c(Br)ccc(c23)C1=O	-16.1	1.6	-13.3	12.7	63.7*	-26.8
